This note sets out measurements from ChEMBL document CHEMBL1671796, “Development of non-peptide ligands of growth factor receptor-bound protein 2-SRC homology 2 domain using molecular modeling and NMR spectroscopy” (J Med Chem, 2011).

Assay [1] has as its target T1, Growth factor receptor-bound protein 2 (Homo sapiens, UniProt P62993). Description: Displacement of biotin-Ahx-PSpYVNVQN from Grb2-SH2 by competition binding assay.
Target sequence in this assay (P62993 whole entry): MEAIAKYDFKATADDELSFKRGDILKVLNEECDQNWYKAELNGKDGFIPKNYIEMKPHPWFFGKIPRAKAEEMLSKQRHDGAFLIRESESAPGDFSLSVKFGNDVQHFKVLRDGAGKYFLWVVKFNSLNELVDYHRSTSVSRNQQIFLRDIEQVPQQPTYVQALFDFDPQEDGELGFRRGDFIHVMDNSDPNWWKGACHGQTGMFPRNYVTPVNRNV
Assay [2] has as its target T1, Growth factor receptor-bound protein 2. Description: Displacement of biotin-Ahx-PSpYVNVQN from Grb2-SH2 at 5 mM by competition binding assay.
Target sequence in this assay (P62993 whole entry, looked up): as the sequence (P62993 whole entry) above
Assay [3] relates to MCF7. Nature of the assay: Cytotoxicity against HER2-positive human MCF7 cells after 24 hrs by MTT assay. Type of assay: functional, cell-based. The following applies: MCF7, 24 h. In a few lines: (§1)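 Human breast cancer cells tested at 50 and 100 μM: HER2-positive MCF7 and HER2-negative MCF7 and MDA-231. N1 fibroblasts were run alongside at the same two concentrations.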
Assay [4] concerns MCF7. Description: Cytotoxicity against HER2-negative human MCF7 cells after 24 hrs by MTT assay. Type of assay: functional, cell-based. In a few lines:
as §1

Assay [5] concerns the target T1, Growth factor receptor-bound protein 2. Nature of the assay: Inhibition of HER2-Grb2 interaction in HER2-positive human MCF7 cells assessed as decrease in interaction at 50 uM by immunoblotting. The format is cell-based. More on the design: scale not given: the % may be the effect or the level left.
Target sequence in this assay (P62993 whole entry, looked up): as the sequence (P62993 whole entry) above
A further assay relates to MDA-MB-231. Description: Cytotoxicity against HER2-negative human MDA231 cells after 24 hrs by MTT assay. Type of assay: functional, cell-based. In a few lines:
as §1

Molecules are shown by their SMILES. Active and inactive are the calls of the source. No cut-off for these calls is given here.

`CCCC(=O)N[C@@H](Cc1ccc(OP(=O)(O)O)cc1)C(=O)NCCN1CCNC1=O` yielded an IC50 in assay [1] of 1330 µM.

`CC(=O)N[C@@H](Cc1ccc(OP(=O)(O)O)cc1)C(=O)NCCc1cnc[nH]1` gave an inhibition in assay [2] of less than 10%. On to `CC(=O)N[C@@H](Cc1ccc(OP(=O)(O)O)cc1)C(=O)NC1(CCN2CCCNC2=O)CCCCC1`, for which the 50% inhibitory concentration (IC50) came out at 100 µM in the assay with MCF7 [3] and 56 µM in assay [1]. In addition, the result in the assay on MCF7 [4] and with MDA-MB-231 was inactive. Moreover, the Activity in assay [5] stood at 30%. In assay [1], `O=C(O)C[C@@H](Cc1ccc(CP(=O)(O)O)cc1)C(=O)NC1(C(=O)N[C@@H](CC(=O)O)C(=O)NCCCc2cccc3ccccc23)CCCCC1` registered an IC50 of 0.008 µM. With `CCCC(=O)N[C@@H](Cc1ccc(OP(=O)(O)O)cc1)C(=O)NCCCN1CCCC1=O`, the inhibition in assay [2] was less than 10%.

In the case of `CC(=O)N[C@@H](Cc1ccc(OP(=O)(O)O)cc1)C(=O)NCCN1CCNC1=O`, the inhibition in assay [2] is less than 10%. For the compound `CC(=O)N[C@@H](Cc1ccc(OP(=O)(O)O)cc1)C(=O)NCCCN1CCCNC1=O`, the half-inhibitory concentration (IC50) in assay [1] was 174 µM. Compound `O=C(N[C@@H](Cc1ccc(OP(=O)(O)O)cc1)C(=O)NCCCN1CCCC1=O)c1ccccc1` returned an inhibition in assay [2] of less than 10%. For `CCCC(=O)N[C@@H](Cc1ccc(OP(=O)(O)O)cc1)C(=O)NCCCN1CCCNC1=O`, the IC50 in assay [1] came to 314 µM.

`CC(=O)NC(Cc1ccc(OP(=O)(O)O)cc1)C(=O)NCCCN1CCCNC1=O` (racemic) came in with an IC50 in assay [1] of 2310 µM. In assay [2], `CC(=O)N[C@H](Cc1ccc(OP(=O)(O)O)cc1)C(=O)NCCCN1CCCNC1=O` returned an inhibition of less than 10%. The same measure, in the same setting: in the case of `O=C(N[C@@H](Cc1ccc(OP(=O)(O)O)cc1)C(=O)NCCN1CCNC1=O)c1ccccc1` it was less than 10%; in that of `O=C(N[C@@H](Cc1ccc(OP(=O)(O)O)cc1)C(=O)NCCCN1CCCNC1=O)c1ccccc1`, less than 10%. Compound `CC(=O)N[C@@H](Cc1ccc(OP(=O)(O)O)cc1)C(=O)NCCCN1CCCC1=O` yielded an inhibition in assay [2] of less than 10%.
